Screening results from PubChem BioAssay.
Exocytosis inh = lytic granule exocytosis inhibition; TALL-104 LAMP-1 surface exposure, flow cytometry; cells stimulated with thapsigargin and PMA; inhibition, % at 10 µM; 360,000 tested, 0.66% active; AID 651702;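 active = inhibition above about 55%, limit read from the data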
FGF22 binding = shifts melting point of recombinant human FGF22; activity (Tm shift, normalised), % at 9.99 µM; AID 651658; 340,000 tested, 1.5% active; Q9HCT0; recombinant FGF22 thermal shift, SYPRO orange fluorescence; percent of sucrose octasulfate shift, DMSO zero;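 active = mean Tm shift, scaled 0 neutral to 100 positive control, at about 1.3% or above, every replicate too, limit read from the data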
ABCB6 inh MLPCN = human ABCB6 transporter inhibition; K562-ABCB6 porphyrin accumulation, flow cytometry, 1 h; stronger effect = lower value; fluorescence ratio to DMSO, % at 10 µM; 360,000 tested, 0.19% active; AID 602162;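 active = fluorescence ratio to DMSO below 75%, the collection mean minus 3 SD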;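 also: signal is porphyrin accumulated inside mitochondria; 100% equals median channel fluorescence of DMSO control wells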
VLA-4 inh = inhibition in a human VLA-4 binding assay; inhibition, % (about 7 µM as worked out from the volumes in the protocol); AID 2557; VLA-4 expressing cells, ligand binding flow cytometry; P13612; 330,000 tested, 0.2% active; in the data active = inhibition above about 50%
DAGLB inhibitor = blocks human DAGLB lipase activity. inhibition, % at 5.17 µM. HEK293T DAGLB membrane lysate, EnzChek fluorogenic substrate. AID 504411. Q8NCG7. 340,000 tested, 0.059% active; in the data active = inhibition above about 34%;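 also: 0% = enzyme with vehicle and 100% = wells lacking enzyme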
Target sequence (Q8NCG7 whole entry, looked up): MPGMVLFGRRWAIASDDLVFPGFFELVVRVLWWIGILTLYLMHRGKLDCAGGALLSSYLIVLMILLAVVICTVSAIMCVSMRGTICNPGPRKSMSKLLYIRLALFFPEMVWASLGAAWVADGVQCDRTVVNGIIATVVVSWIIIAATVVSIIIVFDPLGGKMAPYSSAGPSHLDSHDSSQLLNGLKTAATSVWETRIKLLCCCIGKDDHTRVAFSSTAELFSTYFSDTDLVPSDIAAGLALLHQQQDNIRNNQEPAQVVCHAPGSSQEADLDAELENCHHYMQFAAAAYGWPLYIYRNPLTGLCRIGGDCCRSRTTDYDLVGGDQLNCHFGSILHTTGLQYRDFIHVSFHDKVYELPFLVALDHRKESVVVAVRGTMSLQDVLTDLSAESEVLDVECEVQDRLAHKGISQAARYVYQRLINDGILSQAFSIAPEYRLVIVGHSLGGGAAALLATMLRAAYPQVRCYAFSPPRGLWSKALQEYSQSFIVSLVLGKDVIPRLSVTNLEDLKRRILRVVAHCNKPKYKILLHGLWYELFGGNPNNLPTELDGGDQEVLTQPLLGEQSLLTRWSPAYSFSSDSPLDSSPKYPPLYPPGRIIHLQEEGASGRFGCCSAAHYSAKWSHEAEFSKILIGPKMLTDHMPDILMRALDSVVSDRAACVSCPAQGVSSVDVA
MT1-MMP act inh = inhibitors of human MT1-MMP activation; P50281; HT1080 RFP-PRO-GFP cells, GFP/RFP ratio fluorescence, overnight; percent of plate control window, DMSO zero; GFP/RFP ratio change, % at 20 µM; 360,000 tested, 0.061% active; AID 651647;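 active = GFP/RFP ratio change of at least 30% with cell ATP level not reduced by more than half and red fluorescence within 50% of control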
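system = RFP-PRO-GFP reporter HT1080 cells | dosing = 20 µM single dose, 1% DMSO | timing = overnight cell settling, then overnight compound exposure, 37 °C, 5% CO2 | read-out basis = GFP/RFP fluorescence ratio | controls = DMSO and RFP-L50D-GFP cell wells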
Exocytosis CP01 = lytic granule exocytosis inhibition. shares compounds with Exocytosis inh. AID 651954. 1,500 tested, 11% active. inhibition, % at 10 µM. TALL-104 cells, LAMP-1 externalization, flow cytometry; stimulated with PMA plus thapsigargin; in the data active = inhibition above about 60%;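 also: 0% = stimulated vehicle wells and 100% = unstimulated wells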
An asterisk follows results filed as active; i = inactive; nt = no result shown. The list is not random: actives were taken first. Their share in the collection is about 2%.

SMILES | Exocytosis inh | FGF22 binding | ABCB6 inh MLPCN | VLA-4 inh | DAGLB inhibitor | MT1-MMP act inh | Exocytosis CP01
Cc1cc(C(=O)NN=Cc2c(C)[nH]c3ccccc23)c(C)o1 | -3 | 0 | 101 | -23 | 2 | 2 | nt
Cc1cc2c(=Cc3ccc(N(C)C)cc3)c3ccccc3n2[n+]1C | 5 | 0 | i | nt | 6 | -6 | nt
COCC#Cc1cnc2c(c1)C(=O)N([C@H](C)CO)C[C@H](C)[C@H](CN(C)C(=O)c1ccc3c(c1)OCO3)O2 | nt | 0 | nt | nt | nt | nt | nt
O=C(C[C@H]1CC[C@@H]2[C@H](COC[C@@H](O)CN2Cc2ccc(Cl)cc2)O1)Nc1nccs1 | nt | -1 | nt | nt | nt | nt | nt
CCCCn1nnnc1C(c1cccc2ccccc12)N1CCN(C/C=C/c2ccccc2)CC1 (stereo not given) | 58* | -1 | 94 | nt | nt | -4 | 28
CN1C(=O)c2cc(NC(=O)C3CC3)ccc2OC[C@@H]2O[C@H](CC(=O)NCCc3ccncc3)CC[C@H]21 | nt | 0 | nt | nt | nt | nt | nt
Cc1ccc(-c2nc(C(=O)NCCCN3CCOCC3)cc3c2[nH]c2ccccc23)cc1 | 56* | 0 | 94 | -2 | 0 | 4 | 18
CO[C@H]1CN(C)C(=O)c2cc(C#N)ccc2OCC[C@H]2CC[C@@H](OC)[C@@H](CN(C)C(=O)[C@@H]1C)O2 | nt | 0 | nt | nt | nt | nt | nt
O=C1CC2(CCCCCC2)Oc2ccccc21 | 63* | 0 | 92 | nt | -2 | 1 | -14
CN(c1ccccc1)S(=O)(=O)c1ccc2ccccc2c1 | 65* | 0 | 103 | 4 | -3 | -3 | -4
CCC(=O)N1CC[C@@H]2[C@@H](CO)N(C)c3ccc(-c4ccccc4)cc3[C@@H]21 | nt | -1 | nt | nt | nt | nt | nt
C[C@@H]1CN([C@@H](C)CO)C(=O)Cc2cc(NC(=O)CCC(F)(F)F)ccc2O[C@@H]1CN(C)Cc1ccc(C(F)(F)F)cc1 | nt | 0 | nt | nt | nt | nt | nt
COc1ccccc1CNc1nc(NCc2ccc(C(C)C)cc2)c2sccc2n1 | 62* | 0 | 102 | nt | nt | -7 | 85*
C[C@@H]1CN([C@@H](C)CO)C(=O)c2cc(-c3ccc(F)cc3)cnc2O[C@H]1CN(C)CC1CCCCC1 | nt | 0 | nt | nt | nt | nt | nt
COC(=O)c1c(NC(=O)c2ccc(C(=O)c3ccccc3)cc2)sc2c1CC(C)(C)NC2(C)C | 67* | 1 | 94 | nt | 0 | 1 | 63*
CCC(=O)Nc1ccc2c(c1)OC[C@@H](C)N(Cc1ccccc1OC)C[C@@H](C)[C@H](OC)CN(C)C2=O | nt | 0 | nt | nt | nt | nt | nt
Cc1nonc1C(=O)N/N=C/c1ccc(O)c(O)c1 | 6 | nt | 96 | -16 | 0 | 0 | nt
CNC[C@@H]1OCCCC[C@@H](C)Oc2ccc(NS(=O)(=O)c3ccc(OC)cc3)cc2C(=O)N([C@H](C)CO)C[C@@H]1C | nt | 0 | nt | nt | nt | nt | nt
COc1ccc(C#Cc2cccc(-c3nc(C(=O)Nc4ccc(-c5ccccc5)cc4)cc4c3[C@@H](CCO)N(S(=O)C(C)(C)C)C4)c2)cc1OC (stereo not given in full) | nt | 0 | nt | nt | nt | nt | nt
COc1cc(CN2CCCC(N3CCN(c4ccccc4C)CC3)C2)cc(Cl)c1O (stereo not given) | 57* | -1 | 95 | 1 | 0 | 1 | -3
C[C@@H]1CN([C@@H](C)CO)C(=O)c2cc(NS(C)(=O)=O)ccc2O[C@@H](C)CCCCO[C@H]1CN(C)Cc1ccncc1 | nt | 0 | nt | nt | nt | nt | nt
COc1ccc(O)c(/C=N/NC(=S)NCCc2ccccc2)c1 | 33 | 0 | 86 | 10 | 7 | 9 | nt
O=C1CN(S(=O)(=O)c2ccccc2)C[C@H]2[C@@H](c3ccc(Br)cc3)[C@H](CO)N12 | nt | -1 | nt | nt | nt | nt | nt
Cc1ccc(-n2sc3ccccc3c2=O)cc1 | 74* | nt | 87 | 14 | -2 | 4 | 33
CN(C)C(=O)[C@H]1[C@H](CO)[C@H]2Cn3c(ccc(-c4ccccc4)c3=O)[C@@H]1N2C(=O)C1CCC1 | nt | 0 | nt | nt | nt | nt | nt
SMILES | Exocytosis inh | FGF22 binding | ABCB6 inh MLPCN | VLA-4 inh | DAGLB inhibitor | MT1-MMP act inh | Exocytosis CP01
COc1ccc(CCNCC(O)COc2ccc(OC)cc2C(C)(C)C)cc1 (stereo not given) | 61* | 0 | 112 | 9 | -2 | -5 | -5
C[C@@H]1CN([C@@H](C)CO)C(=O)c2cc(NC(=O)c3ccncc3)ccc2O[C@@H]1CN(C)C(=O)Nc1ccc(C(F)(F)F)cc1 | nt | 0 | nt | nt | nt | nt | nt
CCC(C(=O)NCCc1ccc(C)cc1)n1nc(C)c2c(C)n(-c3ccccc3)nc2c1=O (stereo not given) | 86* | 0 | 99 | 7 | 2 | 1 | -4
Cc1ccccc1Cc1c(C)nc2nc(SCC(=O)NCc3ccco3)nn2c1C | 2 | nt | 94 | 9 | -1 | 1 | nt
C[C@@H]1CN([C@H](C)CO)C(=O)c2cc(C#C[C@@H](C)O)cnc2O[C@H]1CN(C)Cc1ccccn1 | nt | 0 | nt | nt | nt | nt | nt
CCc1cc2ccccc2nc1SCC(=O)NC1CCCC1 | 79* | 0 | 94 | -5 | -3 | -3 | -4
O=C(Nc1cccc(Cl)c1)c1ccc2c(c1)OCCO2 | 61* | 0 | 100 | 18 | 1 | 1 | -5
CCOC(=O)C1=C(C)N(c2ccccc2)C(=O)C1 | 100* | nt | 98 | -19 | 0 | -3 | -14
COc1ccccc1NC(=O)C(C)N(C)Cc1ccc(Cl)s1 (stereo not given) | 58* | 0 | 100 | 6 | -13 | -1 | -5
CC1(OC(=O)CCc2ccccc2)C(=O)C=C2C=C(c3ccc(C#N)cc3)N(C(CO)CO)C=C2C1=O (stereo not given) | 71* | 0 | 96 | 26 | 0 | -2 | -5
O=S(=O)(Nc1cccc(-n2cnnn2)c1)c1ccc(Cl)nc1 | -3 | 0 | 107 | 23 | 1 | 1 | nt
CC(C)NC(=O)N(C)C[C@H]1Oc2c(NC(=O)c3cnccn3)cccc2C(=O)N([C@H](C)CO)C[C@@H]1C | nt | 0 | nt | nt | nt | nt | nt
CC1(C(=O)NS(=O)(=O)c2ccc(Cl)cc2)CCN1C(=O)Cc1ccsc1 (stereo not given) | 78* | 0 | 104 | nt | nt | -2 | -14
COc1ccc2[nH]c3c(=O)n(Cc4ccc(C(=O)N5CCCCCC5)cc4)c(=S)[nH]c3c2c1 | 0 | 0 | 94 | 4 | 0 | -2 | nt
OCC1(CCc2ccccc2)CCN(C/C=C/c2ccccc2)CC1 | 57* | 0 | 101 | -12 | -3 | 2 | -12
CN(C)CCC(=O)C(Cc1ccccc1)c1ccccc1 (stereo not given) | 97* | 0 | 99 | -16 | 3 | 5 | 18
COc1cccc(-c2nc(NC3CCCC3)c3ccccc3n2)c1O | 78* | 0 | 104 | -10 | -3 | -5 | 0
CCOc1ccc2[nH]c3c(N4CCN(c5ccccn5)CC4)ncnc3c2c1 | 88* | nt | 91 | -6 | 0 | 14 | 10
